Source: PubChem BioAssay (several laboratories)
bCat nuc transl: modulators of beta-catenin nuclear translocation, primary screen, imaging, HeLa cells, immunofluorescence, high-content | AID 1665, 2009 | nuclear translocation activity, % at 5 µM | 190,000 tested, 0.3% active;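 active = nuclear translocation activity above 50% at 5 µM, with a well cell count of 50 or more; inconclusive = wells under 50 cells across six images, flagged as toxic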;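 also: per-cell ratio of nuclear to cytoplasmic median beta-catenin stain intensity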
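Technique: fluorescence imaging of beta-catenin antibody stain plus DAPI / Material: human HeLa cell line / Incubation: compound treatment 24 h, 37°C, 5% CO2 / Read-out basis: % activation of per-cell nuclear versus cytoplasmic median beta-catenin signal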
Dynein transport: inhibitors of GR-EGFP nuclear translocation, primary screen, dynein cargo transport inhibitor project, imaging, high-content, 3617.4 mouse cells; 220,000 tested, 0.47% active; z-score, hits read low; test concentration mostly 20 µM; stimulated with dexamethasone, 1 µM; hits give low values;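 active = plate z-score of nuclear minus cytoplasmic receptor signal below a set negative limit, without overly bright fluorescence or cell loss, cut at about -3.5 in these data, passing the limit was not always enough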;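 also: z-score of nuclear minus cytoplasmic ring GR-EGFP intensity difference per well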
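Buffer or medium: tet-free medium with charcoal-stripped serum / Also added: dexamethasone agonist, 1.0 µM final, for 30 min / Timing: induction 48 h, compound 1 h, agonist 30 min / Measured by: high-content fluorescence imaging after fixation / Read-out: nuclear-to-cytoplasmic GR-EGFP distribution per well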
Autophagy mod: autophagy modulators in MEF cells, primary screen, imaging, high-content, MEF GFP-LC3 | MEF GFP-LC3 puncta imaging; test concentration mostly 10 µM | calls only at 10 µM (by protocol) | 190,000 tested, 0.98% active;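 active = percentage of spot-positive cells more than 3 SD above its plate mean, without a fluorescence outlier flag or 80% toxicity; inconclusive = no clear call, values can overlap the other calls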
MT stabilizer: microtubule stabilizers in HeLa cells, primary screen, imaging, high-content imaging | HeLa tubulin immunostaining HCS, 24 h; share of cells brighter than vehicle mean+2SD | % tubulin-high responders, % at 10 µM | 200,000 tested, 0.83% active;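 active = plate Z-score above 3 for both tubulin-high and condensed-nucleus cell shares, with cell loss under 80%, at 10 µM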;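 also: anti alpha tubulin signal scored within the nucleus-defined area of each cell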
Ins promoter up: insulin promoter activators in MIN6 cells, imaging, high-content screening, mouse beta cells. z-score at 5 µM. 190,000 tested, 0.3% active. AID 1625, 2009. MIN6 insulin promoter-GFP reporter; hits give high values;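 active = z-score above 3 at 5 µM with at least 500 cells counted in the well; inconclusive = wells under 500 cells, flagged as cytotoxic or low count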
Numbers stand for hits; - = inactive; ? = inconclusive; . = not tested or not shown; + = active, no number. Hits are enriched below; roughly 2.3% of the tested compounds scored in any of these assays.

SMILES	bCat nuc transl	Dynein transport	Autophagy mod	MT stabilizer	Ins promoter up
Cc1nn(C(C)C(=O)N/N=C/c2ccc(N(C)C)cc2)c(C)c1[N+](=O)[O-] (centres undefined)	-	-	.	.	-
COCCNc1cc(N)c([N+](=O)[O-])cc1[N+](=O)[O-]	-	-	-	-	-
Cc1ccc(C(=O)NC(=C(Cl)Cl)S(=O)(=O)c2ccccc2)cc1	-	-	-	-	-
NS(=O)(=O)c1ccc(Oc2ccc(S(N)(=O)=O)cc2)cc1	-	-	-	-	-
Cn1c(=O)[nH]c(=O)c2c1nc(N1CCOCC1)n2CCSc1nnnn1-c1ccccc1	-	-	.	.	-
CCNc1ccc(Br)cc(C(=O)/C=C/c2ccc(Cl)cc2)c1=O	-	-	-	15.6	-
CCn1c(/C=C/N(C(C)=O)c2ccccc2)[n+](CC)c2ccc(Cl)cc21	-	-	-	-	-
COc1ccc2cc(CN(CC3CCCO3)C(=O)Nc3ccccc3OC)c(=O)[nH]c2c1 (centres undefined)	-	-	-	23	-
O=C(CC1C(=O)NCCN1C(=O)Nc1ccc(Cl)cc1)Nc1ccc(F)cc1 (centres undefined)	-	-	+	-	-
Cc1nc(C)c(N)c(=O)[nH]1	-	-	-	-	-
CC(=O)N1CCc2cc(S(=O)(=O)N3c4ccccc4CC3C)ccc21 (centres undefined)	-	-	+	-	-
Cc1cccc(-c2c3c(=O)n(C)c(=O)n(C)c3c3nnc4ccccc4n23)c1	.	-	+	-	.
Cc1ccc(C(=O)NC2c3ccccc3-c3ccccc32)cc1	106	-	-	24	-
N#Cc1cccc(NCC(=O)Nc2ccc3c(c2)OCCO3)c1	-	-	-	-	-
Nc1ccc2c(c1)Cc1cc([N+](=O)[O-])ccc1-2	-	-	+	-	.
Nc1cc(=O)[nH]n1C1CCCCC1	-	-	+	-	-
Cc1cc(NC(c2ccc(Cl)cc2)c2ccc3cccnc3c2O)no1 (centres undefined)	.	-	+	-	.
O=[N+]([O-])c1ccc(Oc2cccc(Br)c2)c2ccncc12	-	-	+	-	-
COc1ccc(OC)c(Nc2nc(-c3cccc([N+](=O)[O-])c3)nc3ccccc23)c1	-	-	+	-	-
Cc1ccc2c(c1)S/C(=C/c1ccc[n+](C)c1)N2CCO	.	-	-	-	.
CCN(C(=O)CSc1nnc(C)n1Cc1ccccc1)C1CCS(=O)(=O)C1 (centres undefined)	-	-	+	-	-
O=C(Cn1c(=O)c(=O)n(Cc2ccccc2)c2ccc(Cl)cc21)Nc1ccc(F)cc1F	-	-	-	26	-
CCN(NC(=O)C(O)(c1ccccc1)c1ccccc1)C(=O)c1ccccc1	-	-	-	-	.
Cc1cc(C)c(NC(=O)CSc2ccc(-c3cccnc3)nn2)c(C)c1	-	-	-	-	-
C=CCNC(=O)C1CC2Cn3c(nc4cc5ccccc5cc43)C2N1C (centres undefined)	-	-	.	.	4.4
SMILES	bCat nuc transl	Dynein transport	Autophagy mod	MT stabilizer	Ins promoter up
O=C(Nc1ccc2c(c1)C(=O)OC2)c1ccc(F)cc1F	-	-	.	.	-
Cc1cc(C)n(-c2ccc(OCC(=O)O)nn2)n1	-	-	-	-	3.3
CN(C)CCCNC(=S)Nc1ccc(Br)cc1	-	-	.	.	-
NCC12CC3CC(CC(O)(C3)C1)C2	.	-	-	-	-
O=C(NCc1ccco1)C1CC(c2cc(C(F)(F)F)cc(C(F)(F)F)c2)=NO1 (centres undefined)	92.2	-	.	.	-
O=S(=O)([N-]c1nc2ccccc2nc1-n1cc[n+](Cc2ccccc2)c1)c1ccc(Cl)cc1	-	-	.	.	-
C=CCN(CC=C)C(=S)NC(=O)Cc1cccc2ccccc12	-	-	-	-	-
COc1ccc(OC)c(Cc2nnc(CCC(=O)NCc3nc4ccccc4s3)o2)c1	-	-	-	-	-
O=C(C[n+]1cccc(CO)c1)Nc1nc2ccccc2s1	-	-	-	-	.
N#Cc1c(-c2ccccc2)cc(C2CC2)nc1SCC(=O)c1cccs1	-	-	+	-	-
Cc1ccc2nc(C)cc(Nc3ccc([N+](=O)[O-])cc3)c2c1	-	-	+	-	-
